Measured values from ChEMBL document CHEMBL2046302, “Fused tricyclic indoles as S1P₁ agonists with robust efficacy in animal models of autoimmune disease” (Bioorg Med Chem Lett, 2012).
The source made the active and inactive calls. The calls are words filed in the database; no cut-off is given here.

Experiments:
[1] = target: T1, Sphingosine 1-phosphate receptor 1 (Homo sapiens, UniProt P21453); experiment: Agonist activity against human S1P1 assessed as accumulation of cAMP by HTRF assay; type: functional
Outline: (§1)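 Agonist EC50 was read from a cAMP HTRF assay run on human, rat and mouse S1P1. Response was scaled against S1P, and values are the mean of three or more replicates.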

Mus musculus [2] = experiment: Immunosuppressant activity in BALB/c mouse assessed as reduction in circulating lymphocyte at 6 mg/kg, po measured up to 24 hrs; type: functional, organism-based; design: dose 6 mg/kg
Outline: (§2)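 BALB/c mice were dosed orally as a suspension in 0.5% methyl cellulose, at 6 mg/kg or 1.0 mg/kg. Circulating lymphocytes were followed over time, with readings at 5 h and 24 h.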

Mus musculus [3] = experiment: Immunosuppressant activity in BALB/c mouse assessed as reduction in circulating lymphocyte at 30 mg/kg, po measured at 24 hrs; type: functional, organism-based; design: dose 30 mg/kg
Mus musculus [4] = experiment: Immunosuppressant activity in BALB/c mouse assessed as reduction in circulating lymphocyte at 6 mg/kg, po measured after 5 hrs; type: functional, organism-based; design: dose 6 mg/kg; outline: as §2
Rattus norvegicus [5] = experiment: Immunosuppressant activity in collagen-induced Lewis rat arthritis model assessed as reduction in joint inflammation at 0.075 mg/kg, po qd; type: functional, organism-based; design: dose 0.075 mg/kg
[6] = target: Sphingosine 1-phosphate receptor 5 (Homo sapiens, UniProt Q9H228); experiment: Agonist activity against human S1P5 by beta arrestin recruitment assay; type: functional
Outline: (§3)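 Agonist EC50 at human S1P1 through S1P5 was measured by β-arrestin recruitment. Values are the mean of three or more replicates.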

[7] = target: Sphingosine 1-phosphate receptor 1 (Mus musculus, UniProt O08530); experiment: Agonist activity against mouse S1P1 assessed as accumulation of cAMP by HTRF assay; type: functional; outline: as §1
[8] = target: T1, Sphingosine 1-phosphate receptor 1; experiment: Agonist activity against human S1P1 by beta arrestin recruitment assay; type: functional; outline: as §3
[9] = target: Sphingosine 1-phosphate receptor 3 (Homo sapiens, UniProt Q99500); experiment: Agonist activity against human S1P3 by beta arrestin recruitment assay; type: functional; outline: as §3
[10] = target: Sphingosine 1-phosphate receptor 1 (Rattus norvegicus, UniProt P48303); experiment: Agonist activity against rat S1P1 assessed as accumulation of cAMP by HTRF assay; type: functional; outline: as §1
[11] = target: T2, Sphingosine 1-phosphate receptor 4 (Homo sapiens, UniProt O95977); experiment: Agonist activity against human S1P4 by beta arrestin recruitment assay; type: functional; outline: as §3
T2 sequence (O95977 whole entry): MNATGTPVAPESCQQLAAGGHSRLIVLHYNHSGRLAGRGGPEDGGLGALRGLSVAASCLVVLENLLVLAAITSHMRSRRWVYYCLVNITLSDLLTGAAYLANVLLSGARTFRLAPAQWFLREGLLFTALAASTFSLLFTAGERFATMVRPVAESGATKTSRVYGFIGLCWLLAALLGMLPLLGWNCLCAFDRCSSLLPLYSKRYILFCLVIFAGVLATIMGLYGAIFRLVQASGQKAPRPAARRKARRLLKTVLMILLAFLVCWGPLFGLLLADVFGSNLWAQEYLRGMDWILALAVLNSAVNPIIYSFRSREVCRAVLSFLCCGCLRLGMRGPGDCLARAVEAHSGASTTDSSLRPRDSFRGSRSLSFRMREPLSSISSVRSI

[12] = target: Sphingosine 1-phosphate receptor 2 (Homo sapiens, UniProt O95136); experiment: Agonist activity against human S1P2 by beta arrestin recruitment assay; type: functional; outline: as §3
Mus musculus [13] = experiment: Immunosuppressant activity in autoimmune encephalomyelitis C57B1/6 mouse model assessed as reduction in disease score at 1 mg/kg, po qd administered on day 3 post challenge; type: functional, organism-based; design: dose 1 mg/kg
Outline: (§4)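 Oral dosing once daily in 0.5% methylcellulose began on day 3. Signs of disease were monitored daily and graded on a 1–5 scale, from limp tail or hind-limb weakness (1) to death (5).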

Rattus norvegicus [14] = experiment: Immunosuppressant activity in collagen-induced Lewis rat arthritis model assessed as reduction in joint inflammation at 1 mg/kg, po qd; type: functional, organism-based; design: dose 1 mg/kg
Rattus norvegicus [15] = experiment: Toxicity in telemeterized Charles-River Sprague-Dawley rat assessed as reduction in heart rate at 3 mg/kg, po measured over 20 hrs; type: organism-based; design: dose 3 mg/kg, route oral; details: in vivo
Outline: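 Telemeterized Charles River Sprague–Dawley rats received 3 or 30 mg/kg orally as a suspension in 0.5% methyl cellulose, with vehicle-treated and positive-control groups. Heart rate was recorded hourly over 20 h.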

[16] = Half life in rat liver microsome; type: ADME; details: liver microsomes
[17] = Half life in human liver microsome; type: ADME; details: liver microsomes
[18] = AUClast in Sprague-Dawley rat in Sprague-Dawley rat at 2 mg/kg, iv and 3 mg/kg, po; type: ADME, organism-based; details: plasma
Outline: (§5)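 Male Sprague–Dawley rats received 2.0 mg/kg IV in 100% PEG400 and 3.0 mg/kg PO in 0.5% methyl cellulose. Clearance, Vss, terminal half-life, Cmax, AUClast and oral bioavailability were derived from plasma levels.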

[19] = Terminal half life in Sprague-Dawley rat at 2 mg/kg, iv and 3 mg/kg, po; type: ADME, organism-based; details: in vivo, read-out: beta t1/2 (converted); outline: as §5
[20] = Oral bioavailability in Sprague-Dawley rat at 3 mg/kg; type: ADME, organism-based; details: in vivo; outline: as §5
[21] = Clearance in Sprague-Dawley rat at 2 mg/kg, iv and 3 mg/kg, po; type: ADME, organism-based; details: in vivo; outline: as §5
[22] = Volume of distribution at steady state in Sprague-Dawley rat at 2 mg/kg, iv and 3 mg/kg, po; type: ADME, organism-based; details: in vivo, read-out: Vdss; outline: as §5
[23] = Cmax in Sprague-Dawley rat in Sprague-Dawley rat at 2 mg/kg, iv and 3 mg/kg, po; type: ADME, organism-based; details: in vivo; outline: as §5
[24] = Half life in mouse liver microsome; type: ADME; details: liver microsomes
Rattus norvegicus [25] = experiment: Immunosuppressant activity in collagen-induced Lewis rat arthritis model assessed as reduction in joint inflammation at 1 to 10 mg/kg, po qd; type: functional, organism-based
Mus musculus [26] = experiment: Immunosuppressant activity in BALB/c mouse assessed as reduction in circulating lymphocyte at 1 mg/kg, po measured at 5 hrs; type: functional, organism-based; design: dose 1 mg/kg; outline: as §2
Mus musculus [27] = experiment: Immunosuppressant activity in autoimmune encephalomyelitis C57B1/6 mouse model assessed as reduction in disease score at 10 mg/kg, po qd administered on day 3 post challenge; type: functional, organism-based; design: dose 10 mg/kg; outline: as §4
Mus musculus [28] = experiment: Immunosuppressant activity in BALB/c mouse assessed as reduction in circulating lymphocyte at 1 mg/kg, po measured at 24 hrs; type: functional, organism-based; design: dose 1 mg/kg; outline: as §2
Mus musculus [29] = experiment: Reduction T-cell mediated beta-cell destruction in cyclophosphamide-induced non-obese type 1 diabetes mouse model assessed as normalization of blood glucose at 3 to 10 mg/kg, po qd for 25 days; type: functional, organism-based
Outline: (§6)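 NOD mice were given cyclophosphamide i.p. on days 0 and 14 to accelerate diabetes onset. Oral dosing once daily in 0.5% methyl cellulose ran from day 0 to day 25. Animals with non-fasting blood glucose >250 mg/dL were scored diabetic.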

Mus musculus [30] = experiment: Reduction T-cell mediated beta-cell destruction in cyclophosphamide-induced non-obese type 1 diabetes mouse model assessed as normalization of blood glucose at 1 mg/kg, po qd for 25 days; type: functional, organism-based; design: dose 1 mg/kg; outline: as §6

Sphingosine 1-phosphate receptor 3, sequence (Q99500 whole entry): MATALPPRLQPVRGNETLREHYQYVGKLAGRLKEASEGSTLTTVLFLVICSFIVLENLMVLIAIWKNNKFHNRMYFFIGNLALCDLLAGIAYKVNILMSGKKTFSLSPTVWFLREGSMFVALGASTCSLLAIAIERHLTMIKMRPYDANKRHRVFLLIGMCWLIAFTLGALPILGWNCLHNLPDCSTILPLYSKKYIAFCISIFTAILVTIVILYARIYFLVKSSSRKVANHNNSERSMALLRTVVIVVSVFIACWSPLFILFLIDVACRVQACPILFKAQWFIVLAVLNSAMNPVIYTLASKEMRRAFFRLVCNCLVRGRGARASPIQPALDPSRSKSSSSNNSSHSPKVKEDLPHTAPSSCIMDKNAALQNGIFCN
T1 sequence (P21453 whole entry): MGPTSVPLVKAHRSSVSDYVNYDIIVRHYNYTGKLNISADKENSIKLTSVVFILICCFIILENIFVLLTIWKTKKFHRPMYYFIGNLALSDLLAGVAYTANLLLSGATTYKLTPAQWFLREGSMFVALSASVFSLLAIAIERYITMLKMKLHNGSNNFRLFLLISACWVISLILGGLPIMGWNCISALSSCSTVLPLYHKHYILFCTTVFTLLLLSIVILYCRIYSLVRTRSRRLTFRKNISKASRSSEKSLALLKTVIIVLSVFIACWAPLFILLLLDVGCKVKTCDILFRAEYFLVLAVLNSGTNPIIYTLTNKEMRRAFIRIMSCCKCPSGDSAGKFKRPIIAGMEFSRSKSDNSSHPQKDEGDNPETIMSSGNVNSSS
Sphingosine 1-phosphate receptor 2, sequence (O95136 whole entry): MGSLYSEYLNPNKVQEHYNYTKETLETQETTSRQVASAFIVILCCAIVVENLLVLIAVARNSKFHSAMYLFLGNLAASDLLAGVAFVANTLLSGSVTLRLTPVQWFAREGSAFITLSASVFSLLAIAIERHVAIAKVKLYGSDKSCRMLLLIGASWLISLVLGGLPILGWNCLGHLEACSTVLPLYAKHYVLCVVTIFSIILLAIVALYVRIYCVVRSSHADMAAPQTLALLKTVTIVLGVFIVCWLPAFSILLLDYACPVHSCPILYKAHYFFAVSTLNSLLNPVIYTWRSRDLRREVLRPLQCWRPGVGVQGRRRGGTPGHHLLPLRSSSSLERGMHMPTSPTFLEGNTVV
Sphingosine 1-phosphate receptor 1 (Rattus norvegicus, UniProt P48303), sequence (P48303 whole entry): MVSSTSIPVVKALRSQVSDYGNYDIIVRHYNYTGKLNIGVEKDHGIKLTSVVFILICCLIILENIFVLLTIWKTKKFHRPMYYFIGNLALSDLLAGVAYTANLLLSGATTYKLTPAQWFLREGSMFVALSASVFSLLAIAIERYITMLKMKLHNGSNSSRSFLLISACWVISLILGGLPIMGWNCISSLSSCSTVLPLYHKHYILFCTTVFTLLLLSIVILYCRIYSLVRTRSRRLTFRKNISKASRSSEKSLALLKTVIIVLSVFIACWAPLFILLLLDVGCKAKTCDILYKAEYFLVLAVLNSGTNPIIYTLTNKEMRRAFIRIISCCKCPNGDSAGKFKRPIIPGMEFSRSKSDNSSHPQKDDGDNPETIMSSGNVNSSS
Sphingosine 1-phosphate receptor 1 (Mus musculus, UniProt O08530), sequence (O08530 whole entry): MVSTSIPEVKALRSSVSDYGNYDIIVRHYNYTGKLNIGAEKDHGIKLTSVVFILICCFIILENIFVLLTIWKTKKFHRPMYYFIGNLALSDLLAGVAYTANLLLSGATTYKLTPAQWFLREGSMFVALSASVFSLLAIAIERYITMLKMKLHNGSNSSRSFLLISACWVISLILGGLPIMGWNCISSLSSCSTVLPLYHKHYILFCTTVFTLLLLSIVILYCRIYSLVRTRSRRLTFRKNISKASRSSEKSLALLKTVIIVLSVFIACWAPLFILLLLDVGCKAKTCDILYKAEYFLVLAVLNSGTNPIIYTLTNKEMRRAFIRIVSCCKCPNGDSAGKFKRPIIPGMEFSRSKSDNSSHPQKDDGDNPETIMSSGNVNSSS
Sphingosine 1-phosphate receptor 5, sequence (Q9H228 whole entry): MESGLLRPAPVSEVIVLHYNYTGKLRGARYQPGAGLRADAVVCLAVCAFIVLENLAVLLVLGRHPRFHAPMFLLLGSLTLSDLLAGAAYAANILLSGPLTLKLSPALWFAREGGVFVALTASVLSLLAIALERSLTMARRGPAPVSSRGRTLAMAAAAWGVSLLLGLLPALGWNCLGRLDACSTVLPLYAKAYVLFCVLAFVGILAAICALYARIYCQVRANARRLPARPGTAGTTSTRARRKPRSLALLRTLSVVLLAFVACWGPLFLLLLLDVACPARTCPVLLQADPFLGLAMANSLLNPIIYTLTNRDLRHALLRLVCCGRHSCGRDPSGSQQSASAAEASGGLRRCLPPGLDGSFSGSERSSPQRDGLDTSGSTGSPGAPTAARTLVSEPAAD

CC(C)Oc1ccc(-c2nc(-c3ccc4c(c3)cc3n4CCC3CC(=O)O)no2)cc1C#N (racemic)
EC50 [1]: 0.61 nM

O=C(O)CC1CCn2c1cc1cc(-c3noc(-c4cc(C(F)(F)F)cc(C(F)(F)F)c4)n3)ccc12 (racemic)
EC50 [1]: 2.1 nM

N#Cc1cc(OC(F)(F)F)cc(-c2nc(-c3ccc4[nH]c5c(c4c3)CCC5CC(=O)O)no2)c1 (single isomer, unassigned) [listing 1 of 2 here]
Activity (Mus musculus [2]): Active | Activity (Mus musculus [3]): Active | Activity (Mus musculus [4]): Active

CN(Cc1cnc2nc(N)nc(N)c2n1)c1ccc(C(=O)N[C@@H](CCC(=O)O)C(=O)O)cc1
Activity (Rattus norvegicus [5]): Active

N#Cc1cc(OC(F)(F)F)cc(-c2nc(-c3ccc4[nH]c5c(c4c3)CCC5CC(=O)O)no2)c1 (stereo in doubt; 17a)
EC50 [6]: 11 nM | EC50 [7]: 8.3 nM | EC50 [8]: 55 nM | EC50 [9]: > 100000 nM | EC50 [10]: 1.4 nM | EC50 [1]: 1.73 nM | EC50 [11]: 239 nM | EC50 [12]: > 100000 nM

CCCCCCCCc1ccc(CCC(N)(CO)CO)cc1 [FINGOLIMOD]
Activity (Mus musculus [13]): Active | Activity (Rattus norvegicus [14]): Active | Activity (Rattus norvegicus [15]): Toxic

N#Cc1cc(OC(F)(F)F)cc(-c2nc(-c3ccc4[nH]c5c(c4c3)CCC5CC(=O)O)no2)c1 (single isomer, unassigned) [listing 2 of 2 here]
half-life [16]: > 1 h | EC50 [6]: 15 nM | half-life [17]: > 1 h | EC50 [7]: 2.6 nM | EC50 [8]: 36 nM | EC50 [9]: > 100000 nM | AUC(0-t) [18]: 11000 ng·h/mL | half-life [19]: 5.46 h | bioavailability [20]: 32.5% | clearance [21]: 1.39 mL/min/kg | Vd [22]: 0.734 L/kg | EC50 [10]: 1.8 nM | Cmax [23]: 1400 ng/mL | EC50 [1]: 0.75 nM | EC50 [11]: 462 nM | EC50 [12]: > 100000 nM | half-life [24]: > 1 h

N#Cc1cc(OC(F)(F)F)cc(-c2nc(-c3ccc4c(c3)cc3n4CCC3CC(=O)O)no2)c1 (single isomer, unassigned; enantiomer 2)
Activity (Mus musculus [2]): Active | Activity (Rattus norvegicus [25]): Active | Activity (Mus musculus [26]): Active | Activity (Mus musculus [27]): Active | Activity (Mus musculus [28]): inactive | Activity (Mus musculus [4]): Active | Activity (Mus musculus [29]): Active | Activity (Mus musculus [30]): Active

N#Cc1cc(OC(F)(F)F)cc(-c2nc(-c3ccc4c(c3)cc3n4CCC3CC(=O)O)no2)c1 (racemic)
EC50 [1]: 0.25 nM

N#Cc1cc(-c2nc(-c3ccc4c(c3)cc3n4CCC3CC(=O)O)no2)ccc1OC(F)(F)F (racemic)
EC50 [1]: 0.59 nM

COc1cc(C#N)cc(-c2nc(-c3ccc4c(c3)cc3n4CCC3CC(=O)O)no2)c1 (racemic)
EC50 [1]: 4.6 nM

N#Cc1cc(-c2nc(-c3ccc4[nH]c5c(c4c3)CCC5CC(=O)O)no2)ccc1OC(F)(F)F (racemic)
EC50 [1]: 3.2 nM

N#Cc1cc(OC(F)(F)F)cc(-c2nc(-c3ccc4c(c3)cc3n4CCC3CC(=O)O)no2)c1 (stereo in doubt; 23a)
EC50 [6]: 289 nM | EC50 [7]: 5.5 nM | EC50 [8]: 123 nM | EC50 [9]: > 100000 nM | EC50 [10]: 3.4 nM | EC50 [1]: 0.76 nM | EC50 [11]: > 100000 nM | EC50 [12]: > 100000 nM

N#Cc1cc(OC(F)(F)F)cc(-c2nc(-c3ccc4[nH]c5c(c4c3)CCC5CC(=O)O)no2)c1 (racemic)
EC50 [1]: 1.1 nM

COc1ccc(-c2nc(-c3ccc4[nH]c5c(c4c3)CCC5CC(=O)O)no2)cc1C#N (racemic)
EC50 [1]: 4.6 nM

COc1ccc(-c2nc(-c3ccc4c(c3)cc3n4CCC3CC(=O)O)no2)cc1C#N (racemic)
EC50 [1]: 2.9 nM

COc1cc(C#N)cc(-c2nc(-c3ccc4[nH]c5c(c4c3)CCC5CC(=O)O)no2)c1 (racemic)
EC50 [1]: 157 nM

CC(C)Oc1ccc(-c2nc(-c3ccc4[nH]c5c(c4c3)CCC5CC(=O)O)no2)cc1C#N (racemic)
EC50 [1]: 7.5 nM
